Measurements: ChEMBL document CHEMBL1629563, “Pharmacokinetic and safety evaluation of BILR 355, a second-generation nonnucleoside reverse transcriptase inhibitor, in healthy volunteers” (Antimicrob Agents Chemother, 2008)

What was measured:
[1] = Renal clearance in healthy human at 5 mg, po administered as single dose coadministered with 100 mg of ritonavir by high-pressure liquid chromatography-tandem mass spectrometry/mass spectrometry method; format: ADME, organism-based, Kidney; settings: in vivo, read-out: CL_renal (converted)
[2] = tested on: Homo sapiens; assay: Toxicity in healthy human assessed as occurrence of palpitations at 100 mg, po administered as single dose relative to control; format: organism-based; settings: in vivo
[3] = tested on: Homo sapiens; assay: Toxicity in healthy human assessed as occurrence of maculopapular rash at 25 mg, po administered as single dose coadministered with 100 mg of ritonavir; format: organism-based; settings: in vivo
[4] = tested on: Homo sapiens; assay: Toxicity in healthy human assessed as occurrence of diarrhea at 25 mg, po administered as single dose coadministered with 100 mg of ritonavir; format: organism-based; settings: in vivo
[5] = Drug excretion in healthy human urine assessed as unchanged drug at 75 mg, po administered as single dose coadministered with 100 mg of ritonavir by high-pressure liquid chromatography-tandem mass spectrometry/mass spectrometry method; format: ADME, organism-based; settings: read-out: Drug uptake
Summary of the method: (§1)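 Ritonavir 100 mg was given 10 h before and with one oral dose of BILR 355 in PEG solution. Urine was collected by weight as predose blank, then 0-6, 6-24 and 24-72 h, stored at −20°C and assayed by LC-MS/MS. fe = unchanged drug excreted (Ae) as a percentage of dose. Line 50: high-fat breakfast 30 min before dosing.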

[6] = AUC (0 to infinity) in healthy human at 87.5 mg, po administered as single dose coadministered with 100 mg of ritonavir; format: ADME, organism-based; parameters: dose 87.5 mg, time infinity, route oral; settings: plasma
Summary of the method: (§2)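 Healthy male volunteers, fasted. Ritonavir 100 mg given 10 h before and again together with single oral BILR 355 in PEG solution. EDTA plasma sampled predose to 144 h. LC-MS/MS assay after protein precipitation. Noncompartmental analysis, AUC by linear up/log down trapezoidal rule; Vss = CL/F·(MRTp.o. − 1/Ka).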

[7] = tested on: Homo sapiens; assay: Ratio of half life in human at 75 mg, po in presence of 100 mg of ritonavir to half life in human at 75 mg, po; format: ADME, organism-based; settings: in vivo
[8] = tested on: Homo sapiens; assay: Toxicity in healthy human assessed as occurrence of fatigue at 25 mg, po administered as single dose coadministered with 100 mg of ritonavir; format: organism-based; settings: in vivo
[9] = tested on: Homo sapiens; assay: Toxicity in healthy human assessed as occurrence of nausea at 5 mg, po administered as single dose relative to control; format: organism-based; settings: in vivo
[10] = tested on: Homo sapiens; assay: Toxicity in healthy human assessed as occurrence of neurological eyelid disorder at 100 mg, po administered as single dose relative to control; format: organism-based; settings: in vivo
[11] = tested on: Homo sapiens; assay: AUC (0 to infinity) in healthy human at 75 mg, po administered as single dose; format: ADME, organism-based, Plasma; parameters: dose 75 mg, route oral, time infinity; settings: in vivo
Summary of the method: (§3)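 Healthy male volunteers, six active plus two placebo per dose group, single oral dose in PEG solution with 200 ml water after overnight fast; breakfast 60 to 90 min post-dose. EDTA plasma sampled predose to 144 h. Assayed by validated LC-MS/MS after protein precipitation. Noncompartmental analysis, AUC by linear up/log down trapezoidal rule; Vss = CL/F·(MRTp.o. − 1/Ka).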

[12] = AUC (0 to infinity) in healthy human at 100 mg, po administered as single dose; format: ADME, organism-based; parameters: dose 100 mg, time infinity, route oral; settings: plasma; summary of the method: as §3
[13] = Mean residence time in healthy human at 87.5 mg, po administered as single dose coadministered with 100 mg of ritonavir; format: ADME, organism-based; settings: in vivo
[14] = Apparent volume of distribution at steady state in healthy human at 50 mg, po administered as single dose coadministered with 100 mg of ritonavir; format: ADME, organism-based; settings: in vivo, read-out: Vss/F
Summary of the method: (§4)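 Healthy male volunteers, fasted overnight, got one oral dose of BILR 355 in PEG solution with 200 ml water. Ritonavir 100 mg was given 10 h before and again with the dose. Plasma was sampled (EDTA) from predose to 144 h and assayed by validated LC-MS/MS. Cmax and Vz/F came from noncompartmental analysis. Vss/F = CL/F·(MRTp.o. − 1/Ka), with Ka from compartmental modelling.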

[15] = Apparent volume of distribution at steady state in healthy human at 75 mg, po administered as single dose coadministered with 100 mg of ritonavir; format: ADME, organism-based; settings: in vivo, read-out: Vss/F; summary of the method: as §4
[16] = AUC (0 to infinity) in healthy human at 62.5 mg, po administered as single dose coadministered with 100 mg of ritonavir; format: ADME, organism-based; parameters: dose 62.5 mg, time infinity, route oral; settings: plasma; summary of the method: as §2
[17] = Cmax in healthy human at 5 mg, po administered as single dose by high-pressure liquid chromatography-tandem mass spectrometry/mass spectrometry method; format: ADME, organism-based; parameters: dose 5 mg, route oral; settings: in vivo
Summary of the method: (§5)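 Single fasting oral dose of BILR 355 in PEG solution with 200 ml tap water, given to healthy males. Standard breakfast came 60-90 min after the dose. EDTA plasma was sampled predose to 144 h, stored below −18°C and assayed by LC-MS/MS after protein precipitation. Noncompartmental analysis gave Vz/F. Vss/F = CL/F·(MRTp.o. − 1/Ka), with Ka from compartmental modelling.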

[18] = Drug excretion in healthy human urine assessed as unchanged drug at 50 mg, po administered as single dose coadministered with 100 mg of ritonavir by high-pressure liquid chromatography-tandem mass spectrometry/mass spectrometry method; format: ADME, organism-based; settings: read-out: Drug uptake; summary of the method: as §1
[19] = tested on: Homo sapiens; assay: Ratio of Cmax in human at 12.5 mg, po in presence of 100 mg of ritonavir to Cmax in human at 12.5 mg, po; format: ADME, organism-based; settings: in vivo
[20] = tested on: Homo sapiens; assay: Toxicity in healthy human assessed as occurrence of nausea at 25 mg, po administered as single dose relative to control; format: organism-based; settings: in vivo
[21] = Mean residence time in healthy human at 37.5 mg, po administered as single dose coadministered with 100 mg of ritonavir; format: ADME, organism-based; settings: in vivo
[22] = Renal clearance in healthy human at 100 mg, po administered as single dose by high-pressure liquid chromatography-tandem mass spectrometry/mass spectrometry method; format: ADME, organism-based, Kidney; settings: in vivo, read-out: CL_renal (converted)
[23] = tested on: Homo sapiens; assay: Toxicity in high fat fed healthy human assessed as occurrence of maculopapular rash at 50 mg, po administered as single dose coadministered with 100 mg of ritonavir; format: organism-based; settings: in vivo
[24] = tested on: Homo sapiens; assay: Ratio of Cmax in human at 75 mg, po in presence of 100 mg of ritonavir to Cmax in human at 75 mg, po; format: ADME, organism-based; settings: in vivo
[25] = Apparent volume of distribution in terminal phase in healthy human at 12.5 mg, po administered as single dose; format: ADME, organism-based; settings: in vivo, read-out: Vz/F; summary of the method: as §5
[26] = Drug excretion in healthy human urine assessed as unchanged drug in high fat fed healthy human at 50 mg, po administered as single dose coadministered with 100 mg of ritonavir by high-pressure liquid chromatography-tandem mass spectrometry/mass spectrometry method; format: ADME, organism-based; settings: read-out: Drug uptake; summary of the method: as §1
[27] = AUC (0 to last) in healthy human at 12.5 mg, po administered as single dose coadministered with 100 mg of ritonavir; format: ADME, organism-based; parameters: dose 12.5 mg, time 0 - last, route oral; settings: plasma; summary of the method: as §2
[28] = tested on: Homo sapiens; assay: Toxicity in healthy human assessed as occurrence of fatigue at 37.5 mg, po administered as single dose coadministered with 100 mg of ritonavir; format: organism-based; settings: in vivo
[29] = tested on: Homo sapiens; assay: Toxicity in healthy human assessed as occurrence of maculopapular rash at 100 mg, po administered as single dose; format: organism-based; settings: in vivo
[30] = Cmax in healthy human at 87.5 mg, po administered as single dose coadministered with 100 mg of ritonavir by high-pressure liquid chromatography-tandem mass spectrometry/mass spectrometry method; format: ADME, organism-based; parameters: dose 87.5 mg, route oral; settings: in vivo; summary of the method: as §4
[31] = tested on: Homo sapiens; assay: Toxicity in healthy human assessed as occurrence of increase in alanine aminotransferase level at 75 mg, po administered as single dose relative to control; format: organism-based; settings: in vivo

CCN1c2ncc(CCOc3cc[n+]([O-])c4ccccc34)cc2C(=O)N(C)c2cccnc21 [BILR 355]
CL renal [1]: 6.03 mL/min | Activity [2]: 0% | Activity [3]: 16.7% | Activity [4]: 0% | dose excreted [5]: 5.44% | AUC(0-inf) [6]: 11800 ng·h/mL | Ratio [7]: 5.4 | Activity [8]: 0% | Activity [9]: 0% | Activity [10]: 0% | AUC [11]: 779 ng·h/mL | AUC(0-inf) [12]: 1310 ng·h/mL | MRT [13]: 14.6 h | Vd/F [14]: 125 L | Vd/F [15]: 105 L | AUC(0-inf) [16]: 7630 ng·h/mL | Cmax [17]: 4.36 ng/mL | dose excreted [18]: 3.58% | Ratio [19]: 5 | Activity [20]: 0% | MRT [21]: 16.9 h | CL renal [22]: 9.85 mL/min | Activity [23]: 0% | Ratio [24]: 2.3 | Vd/F [25]: 1430 L | dose excreted [26]: 4.62% | AUC(0-t) [27]: 1680 ng·h/mL | Activity [28]: 0% | Activity [29]: 0% | Cmax [30]: 838 ng/mL | Activity [31]: 0%
